Experimental data from different studies.
Each line is one published result; the experiments were not run side by side.
HTR2B: 5-hydroxytryptamine receptor 2B (HTR2B, Homo sapiens, UniProt P41595)
HTR2C: 5-hydroxytryptamine receptor 2C (HTR2C, Homo sapiens, UniProt P28335)
HLA class I histocompatibility antigen, B alpha chain: HLA class I histocompatibility antigen, B alpha chain (Homo sapiens, UniProt P01889)

COc1cc2c(cc1OC)-c1c(OC)c(OC)cc3c1[C@H](C2)N(C)CC3 (racemic)
Ki (HTR2B; ligand displacement, radioligand): 0.613 µM

O=C1Nc2ccc3ncsc3c2/C1=C/c1cnc[nH]1
IC50 (Serine/threonine-protein kinase Nek6 (NEK6, Homo sapiens, UniProt Q9HC98); enzyme activity, inhibitor): 27.5 µM

COc1cc(CCNC2CCCc3cccc(O)c32)c(OC)cc1C#N (centres unmarked)
EC50 (HTR2C; G protein activation, agonist, BRET): 5.9 µM

CCCCC1CNC2CCc3ccc(OC)cc3C12 (racemic)
Ki (HTR2B; ligand displacement, radioligand): 0.171 µM

COc1cc2c3c(c1OC)-c1c(cccc1OC)CC3N(C)CC2 (racemic)
Ki (HTR2B; ligand displacement, radioligand): 0.596 µM

O=[N+]([O-])c1ccc(O)c([N+](=O)[O-])c1
Kd (Casein kinase I isoform delta (CSNK1D, Homo sapiens, UniProt P48730); binding, SPR): > 50 µM

CC[C@H](C)[C@H](NC(=O)[C@@H](N)CCCNC(=N)N)C(=O)N[C@@H](Cc1ccc(O)cc1)C(=O)NCC(=O)N1CCC[C@H]1C(=O)N1CCC[C@H]1C(=O)N[C@@H](Cc1c[nH]cn1)C(=O)N[C@@H](CCC(N)=O)C(=O)N[C@@H](Cc1ccccc1)C(=O)O
IC50 (HLA class I histocompatibility antigen, B alpha chain; cell-free assay): 2.3 µM

COc1cc(C(F)(F)F)c(OC)cc1C1CCCNC1 (centres unmarked)
EC50 (HTR2B; G protein activation, agonist, BRET): 0.12 µM

CC[C@H](C)[C@H](NC(=O)[C@H](CCCNC(=N)N)NC(=O)[C@H](CC(N)=O)NC(=O)[C@H](Cc1ccccc1)NC(=O)[C@@H](NC(=O)[C@@H](N)Cc1ccc(O)cc1)[C@@H](C)O)C(=O)N[C@@H](Cc1c[nH]cn1)C(=O)N[C@@H](CCC(=O)O)C(=O)N[C@@H](Cc1ccccc1)C(=O)O
IC50 (HLA class I histocompatibility antigen, B alpha chain; cell-free assay): 44 µM

O=C(O)CC(O)(CC(=O)O)C(=O)O
Ki (Tyrosine-protein phosphatase non-receptor type 5 (PTPN5, Homo sapiens, UniProt P54829); enzyme activity, inhibitor): 4100 µM

CC[C@H](C)[C@H](NC(=O)[C@@H]1CCCN1C(=O)[C@H](Cc1c[nH]cn1)NC(=O)[C@H](CCCCN)NC(=O)[C@H](Cc1ccccc1)NC(=O)[C@H](CC(C)C)NC(=O)[C@@H](N)CCCCN)C(=O)N[C@@H](CCC(N)=O)C(=O)N[C@@H](CC(C)C)C(=O)O
IC50 (HLA class I histocompatibility antigen, B alpha chain; cell-free assay): 7.48 µM

CC(C)C[C@H](NC(=O)[C@H](CC(C)C)NC(=O)[C@@H]1CCCN1C(=O)[C@H](C)NC(=O)[C@@H](NC(=O)[C@H](C)N)C(C)C)C(=O)N[C@@H](Cc1c[nH]cn1)C(=O)N[C@@H](CO)C(=O)N[C@H](C(=O)O)[C@@H](C)OP(=O)(O)O
Kd (Serine/threonine-protein kinase PLK1, polo-box (PLK1, Homo sapiens, UniProt P53350); binding, MST; pH 8): 0.0463 µM

COc1cc2c(cc1OC)CN(CCc1ccc(NC(=O)c3cccc4c(=O)c5cccc(OC)c5[nH]c34)cc1)CC2
Ki (HTR2B; cell-free assay): 0.222 µM

CC[C@H](C)[C@H](NC(=O)[C@@H]1CCCN1C(=O)[C@H](Cc1c[nH]cn1)NC(=O)[C@H](CCCCN)NC(=O)[C@H](Cc1ccc(O)cc1)NC(=O)[C@@H](NC(=O)[C@@H](N)Cc1ccc(O)cc1)[C@@H](C)O)C(=O)N[C@@H](Cc1ccc(O)cc1)C(=O)N[C@@H](CC(C)C)C(=O)O
IC50 (HLA class I histocompatibility antigen, B alpha chain; cell-free assay): 17.7 µM

CC(C)CC[C@@H](O)[C@@H](C)[C@H]1CC[C@H]2[C@@H]3CC=C4C[C@@H](O)CC[C@]4(C)[C@H]3CC[C@]12C
Kd (Cholesterol side-chain cleavage enzyme, mitochondrial (CYP11A1, Homo sapiens, UniProt P05108); binding): 0.163 µM

CC[C@H](C)[C@H](NC(=O)[C@@H](N)CCSC)C(=O)N[C@@H](Cc1ccccc1)C(=O)N[C@@H](CC(=O)O)C(=O)N[C@@H](CCCCN)C(=O)N1CCC[C@H]1C(=O)N[C@H](C(=O)N[C@@H](Cc1ccc(O)cc1)C(=O)N[C@@H](Cc1ccccc1)C(=O)O)C(C)C
IC50 (HLA class I histocompatibility antigen, B alpha chain; cell-free assay): 36 µM

COc1cc(CCNC(CO)c2ccccc2)c(OC)cc1C#N (centres unmarked)
EC50 (HTR2C; G protein activation, agonist, BRET): 2.9 µM
